The source made the active and inactive calls. The calls are words filed in the database; no cut-off is given here.
Tests used:
Candida albicans [1] = experiment: Antifungal activity against Candida albicans ATCC 10231 assessed as inhibition of microbial growth by NCCLS protocol based method; format: functional
Method in brief: (§1)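 Broth MIC50 determined following NCCLS guidelines in Sabouraud medium, with fungal suspension in 24-well format. Compound tested at 0.0625, 0.125, 0.5, 1, 2, 4, 8 and 16 μg/mL. Plates cultured statically at 35 °C. MIC50 is the lowest concentration giving 50% growth inhibition. Naftifine and fluconazole served as positive controls.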

Nakaseomyces glabratus = experiment: Antifungal activity against Candida glabrata ATCC 0001 assessed as inhibition of microbial growth by NCCLS protocol based method; format: functional; method in brief: as §1
Pichia kudriavzevii = experiment: Antifungal activity against Candida krusei ATCC 6258 assessed as inhibition of microbial growth by NCCLS protocol based method; format: functional; method in brief: as §1
Candida tropicalis = experiment: Antifungal activity against Candida tropicalis ATCC 1369 assessed as inhibition of microbial growth by NCCLS protocol based method; format: functional; method in brief: as §1
Aspergillus fumigatus = experiment: Antifungal activity against Aspergillus fumigatus KM8001 assessed as inhibition of microbial growth by NCCLS protocol based method; format: functional; method in brief: as §1
Candida albicans [2] = experiment: Antifungal activity against fluconazole-resistant Candida albicans 17# assessed as inhibition of microbial growth by NCCLS protocol based method; format: functional
Candida albicans [3] = experiment: Antifungal activity against fluconazole-resistant Candida albicans 904 assessed as inhibition of microbial growth by NCCLS protocol based method; format: functional
Candida albicans [4] = experiment: Antifungal activity against Candida albicans ATCC SC5314 assessed as reduction in cell division at 10 nM/mL by polarizing microscopy; format: functional, organism-based; conditions: dose 10.0 nmol/ml
Method in brief: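 C. albicans ATCC SC5314 observed by polarizing microscopy over treatment time. Untreated, fluconazole- and naftifine-treated control groups were included. Cell density, dividing cells and cell fracture were assessed, with cell counts taken per field.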

Candida albicans [5] = experiment: Antifungal activity against Candida albicans ATCC SC5314 assessed as reduction in size of fungal cells (reference value: 8.29 micrometer); format: functional
Candida albicans SC5314 [6] = experiment: Inhibition of SE/CYP51 in Candida albicans ATCC SC5314 assessed as ergosterol level at 0.5 ug/ml incubated for 48 hrs by LC/MS analysis (reference value: 95.1 %); parameters: scale not given: the % may be the effect or the level left; conditions: dose 0.5 µg/ml
Method in brief: (§2)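 C. albicans SC5314 cells exposed to compound at 0.125, 0.5 or 4 μg/mL for 48 h, alongside untreated, fluconazole and naftifine controls. Sterols (ergosterol, squalene, lanosterol, eburicol, unknown) analysed by LC-MS. Each component expressed as percentage of total sterols from peak area ratios.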

Candida albicans SC5314 [7] = experiment: Inhibition of SE/CYP51 in Candida albicans ATCC SC5314 assessed as ergosterol level at 4 ug/ml incubated for 48 hrs by LC/MS analysis (reference value: 95.1 %); parameters: scale not given: the % may be the effect or the level left; conditions: dose 4.0 µg/ml; method in brief: as §2
Candida albicans SC5314 [8] = experiment: Inhibition of SE/CYP51 in Candida albicans ATCC SC5314 assessed as squalene level at 4 ug/ml incubated for 48 hrs by LC/MS analysis; parameters: scale not given: the % may be the effect or the level left; conditions: dose 4.0 µg/ml; method in brief: as §2
Candida albicans SC5314 [9] = experiment: Inhibition of SE/CYP51 in Candida albicans ATCC SC5314 assessed as lanosterol level at 0.125 ug/ml incubated for 48 hrs by LC/MS analysis; parameters: scale not given: the % may be the effect or the level left; conditions: dose 0.125 µg/ml
Method in brief: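 C. albicans ATCC SC5314 cells exposed to drug at 0.125, 0.5 or 4 μg/mL for 48 h, alongside an untreated control. Sterols were extracted and analysed by LC-MS. Ergosterol, squalene, lanosterol, eburicol and unknown sterols are each given as % of total sterols, calculated from the peak area ratio of each component.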

Candida albicans SC5314 [10] = experiment: Inhibition of SE/CYP51 in Candida albicans ATCC SC5314 assessed as lanosterol level at 4 ug/ml incubated for 48 hrs by LC/MS analysis; parameters: scale not given: the % may be the effect or the level left; conditions: dose 4.0 µg/ml; method in brief: as §2
Candida albicans SC5314 [11] = experiment: Inhibition of SE/CYP51 in Candida albicans ATCC SC5314 assessed as eburicol level at […] ug/ml incubated for 48 hrs by LC/MS analysis (reference value: 1.4 %); parameters: scale not given: the % may be the effect or the level left; conditions: dose 0.125 µg/ml
Candida albicans SC5314 [12] = experiment: Inhibition of SE/CYP51 in Candida albicans ATCC SC5314 assessed as eburicol level at 0.5 ug/ml incubated for 48 hrs by LC/MS analysis (reference value: 1.4 %); parameters: scale not given: the % may be the effect or the level left; conditions: dose 0.5 µg/ml; method in brief: as §2
Candida albicans SC5314 [13] = experiment: Inhibition of SE/CYP51 in Candida albicans ATCC SC5314 assessed as eburicol level at 4 ug/ml incubated for 48 hrs by LC/MS analysis (reference value: 1.4 %); parameters: scale not given: the % may be the effect or the level left; conditions: dose 4.0 µg/ml; method in brief: as §2
Candida albicans SC5314 [14] = experiment: Inhibition of SE/CYP51 in Candida albicans ATCC SC5314 assessed as unknown sterol level at […] ug/ml incubated for 48 hrs by LC/MS analysis (reference value: 3.5 %); parameters: scale not given: the % may be the effect or the level left; conditions: dose 0.125 µg/ml
Candida albicans SC5314 [15] = experiment: Inhibition of SE/CYP51 in Candida albicans ATCC SC5314 assessed as unknown sterol level at 0.5 ug/ml incubated for 48 hrs by LC/MS analysis (reference value: 3.5 %); parameters: scale not given: the % may be the effect or the level left; conditions: dose 0.5 µg/ml; method in brief: as §2
[16] = Inhibition of Candida albicans ATCC SC5314 SE incubated for 30 mins by spectrophotometric method
Method in brief: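 Enzymes (SE, CYP51) extracted from C. albicans SC5314 using kits. 50 µg enzyme incubated with varying compound concentrations for 30 min at 37 °C in Tris pH 7.4, KCl, MgCl2, 2 mM NADPH, with squalene or eburicol as substrate. Reaction stopped with acetonitrile and centrifuged. Eburicol consumption (CYP51) read by HPLC. Squalene, after sulfuric acid/formaldehyde derivatization, read at 400 nm (SE). IC50 reported.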

[17] = Stability in human plasma assessed as compound remaining incubated for 60 mins; format: ADME, cell-free; conditions: read-out: Stabilty
Method in brief: (§3)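 Compound incubated in human plasma. Percent remaining measured at 60 and 120 min.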

[18] = Stability in human plasma assessed as compound remaining incubated for 120 mins; format: ADME, cell-free; conditions: read-out: Stabilty; method in brief: as §3
[19] = Toxicity in mouse infected with Candida albicans SC5314 assessed as change in body weight administered via abdomen for 7 days; conditions: in vivo, ip, 168 h, time 7 day
Method in brief: (§4)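 Mice infected with C. albicans SC5314 by subcutaneous abdominal injection, then randomized into saline, and two compound-treated groups. Treatment given by abdominal injection for 7 days, with body weight monitored. Heart, liver, spleen, lung, kidney and infected abdominal tissue harvested for H&E histology.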

Candida albicans [20] = experiment: In vivo antifungal activity against Candida albicans SC5314 infected in mouse assessed as uniform cell distribution injected via abdomen for 7 days by H and E staining based histological analysis; format: functional, organism-based; conditions: time 7.0 day; method in brief: as §4
Candida albicans [21] = experiment: In vivo antifungal activity against Candida albicans infected in mouse assessed as disappearance of cell nuclear aggregation injected via abdomen for 7 days by H and E staining based histological analysis; format: functional, organism-based; conditions: SC5314, time 7.0 day; method in brief: as §4
[22] = Toxicity in mouse infected with Candida albicans SC5314 assessed as change in heart morphology administered via abdomen for 7 days by H and E staining based histological analysis; conditions: in vivo, ip, 168 h, time 7 day; method in brief: as §4
[23] = Toxicity in mouse infected with Candida albicans SC5314 assessed as change in liver morphology administered via abdomen for 7 days by H and E staining based histological analysis; conditions: in vivo, ip, 168 h, time 7 day; method in brief: as §4
[24] = Toxicity in mouse infected with Candida albicans SC5314 assessed as change in lung morphology administered via abdomen for 7 days by H and E staining based histological analysis; conditions: in vivo, ip, 168 h, time 7 day; method in brief: as §4
[25] = Hepatotoxicity in mouse infected with Candida albicans SC5314 assessed as effect on alanine aminotransferase level in plasma administered via abdomen for 7 days (reference value: 105 +/- 8.3 IU/L); format: toxicity; conditions: ip, 168 h, time 7 day

**Q.** Which MIC50 (Candida albicans [1]) does the source give for `O=C(NC(Cn1ccnc1)C(=O)NCc1ccncc1)c1ccc2ccccc2c1` (stereo not drawn) here?
**A.** 0.25 µg/mL

**Q.** And the MIC50 (Nakaseomyces glabratus)?
**A.** 0.125 µg/mL

**Q.** And the MIC50 (Pichia kudriavzevii)?
**A.** 0.25 µg/mL

**Q.** And the MIC50 (Candida tropicalis)?
**A.** 0.25 µg/mL

**Q.** And the MIC50 (Aspergillus fumigatus)?
**A.** 4 µg/mL

**Q.** What about the MIC50 (Candida albicans [2]) of the same compound?
**A.** 4 µg/mL

**Q.** What about the MIC50 (Candida albicans [3]) of the same compound?
**A.** > 16 µg/mL

**Q.** And the Activity (Candida albicans [4])?
**A.** Active

**Q.** And the Activity (Candida albicans [5])?
**A.** 7.53 um

**Q.** What about the Activity (Candida albicans SC5314 [6]) of the same compound?
**A.** 35.6%

**Q.** And the Activity (Candida albicans SC5314 [7])?
**A.** 13.2%

**Q.** And the Activity (Candida albicans SC5314 [8])?
**A.** 20.5%

**Q.** And the Activity (Candida albicans SC5314 [9])?
**A.** 3.8%

**Q.** And the Activity (Candida albicans SC5314 [10])?
**A.** 10.9%

**Q.** What about the Activity (Candida albicans SC5314 [11]) of the same compound?
**A.** 13.6%

**Q.** And the Activity (Candida albicans SC5314 [12])?
**A.** 37.9%

**Q.** What about the Activity (Candida albicans SC5314 [13]) of the same compound?
**A.** 49.3%

**Q.** What about the Activity (Candida albicans SC5314 [14]) of the same compound?
**A.** 5%

**Q.** And the Activity (Candida albicans SC5314 [15])?
**A.** 4.8%

**Q.** And the IC50 [16]?
**A.** 685 nM

**Q.** What about the remaining at 1 h [17] of the same compound?
**A.** 94.5%

**Q.** What about the remaining at 2 h [18] of the same compound?
**A.** 91.6%

**Q.** What about the Activity [19] of the same compound?
**A.** Non-Toxic

**Q.** And the Activity (Candida albicans [20])?
**A.** Active

**Q.** And the Activity (Candida albicans [21])?
**A.** Active

**Q.** And the Activity [22]?
**A.** Non-Toxic

**Q.** What about the Activity [23] of the same compound?
**A.** Non-Toxic

**Q.** And the Activity [24]?
**A.** Non-Toxic

**Q.** And the Activity [25]?
**A.** 102 IU/L

**Q.** For `CC(NC(=O)c1cccc2ccccc12)C(=O)NC(Cn1ccnc1)C(=O)c1ccccc1` (stereo not drawn), which MIC50 (Candida albicans [1]) is on record?
**A.** 0.125 µg/mL

**Q.** And the MIC50 (Nakaseomyces glabratus)?
**A.** 0.25 µg/mL

**Q.** What about the MIC50 (Pichia kudriavzevii) of the same compound?
**A.** 0.25 µg/mL

**Q.** What about the MIC50 (Candida tropicalis) of the same compound?
**A.** 0.125 µg/mL

**Q.** What about the MIC50 (Aspergillus fumigatus) of the same compound?
**A.** 4 µg/mL

**Q.** What about the MIC50 (Candida albicans [2]) of the same compound?
**A.** 2 µg/mL

**Q.** And the MIC50 (Candida albicans [3])?
**A.** 4 µg/mL

**Q.** What about the Activity (Candida albicans [4]) of the same compound?
**A.** Active

**Q.** And the Activity (Candida albicans [5])?
**A.** 7.51 um

**Q.** What about the Activity (Candida albicans SC5314 [6]) of the same compound?
**A.** 29.9%

**Q.** And the Activity (Candida albicans SC5314 [7])?
**A.** 10.8%

**Q.** And the Activity (Candida albicans SC5314 [8])?
**A.** 27.9%

**Q.** And the Activity (Candida albicans SC5314 [9])?
**A.** 2.8%

**Q.** And the Activity (Candida albicans SC5314 [10])?
**A.** 12.5%

**Q.** What about the Activity (Candida albicans SC5314 [11]) of the same compound?
**A.** 17.5%

**Q.** What about the Activity (Candida albicans SC5314 [12]) of the same compound?
**A.** 34%

**Q.** What about the Activity (Candida albicans SC5314 [13]) of the same compound?
**A.** 42.6%

**Q.** And the Activity (Candida albicans SC5314 [14])?
**A.** 5.4%

**Q.** And the Activity (Candida albicans SC5314 [15])?
**A.** 5.8%

**Q.** What about the IC50 [16] of the same compound?
**A.** 961 nM

**Q.** What about the remaining at 1 h [17] of the same compound?
**A.** 96.3%

**Q.** And the remaining at 2 h [18]?
**A.** 92.1%

**Q.** What about the Activity [19] of the same compound?
**A.** Non-Toxic

**Q.** And the Activity (Candida albicans [20])?
**A.** Active

**Q.** And the Activity (Candida albicans [21])?
**A.** Active

**Q.** What about the Activity [22] of the same compound?
**A.** Non-Toxic

**Q.** What about the Activity [23] of the same compound?
**A.** Non-Toxic

**Q.** And the Activity [24]?
**A.** Non-Toxic

**Q.** And the Activity [25]?
**A.** 106 IU/L

Source: ChEMBL document CHEMBL4732095, “Novel naphthylamide derivatives as dual-target antifungal inhibitors: Design, synthesis and biological evaluation” (Eur J Med Chem, 2021)
